Laboratory results as given in ChEMBL document CHEMBL4196006, “Aryl thiosemicarbazones for the treatment of trypanosomatidic infections” (Eur J Med Chem, 2018).
The source made the active and inactive calls. No cut-off for these calls is given here.

What was measured:
CYP2C19 = CYP2C19 (Homo sapiens, UniProt P33261); test: Inhibition of human microsomal CYP2C19 expressed in baculovirus infected BTI-TN-5B1-4 cells at 10 uM incubated for 30 mins by luciferase assay relative to control; assay type: ADME
CYP2C19, sequence (P33261 whole entry): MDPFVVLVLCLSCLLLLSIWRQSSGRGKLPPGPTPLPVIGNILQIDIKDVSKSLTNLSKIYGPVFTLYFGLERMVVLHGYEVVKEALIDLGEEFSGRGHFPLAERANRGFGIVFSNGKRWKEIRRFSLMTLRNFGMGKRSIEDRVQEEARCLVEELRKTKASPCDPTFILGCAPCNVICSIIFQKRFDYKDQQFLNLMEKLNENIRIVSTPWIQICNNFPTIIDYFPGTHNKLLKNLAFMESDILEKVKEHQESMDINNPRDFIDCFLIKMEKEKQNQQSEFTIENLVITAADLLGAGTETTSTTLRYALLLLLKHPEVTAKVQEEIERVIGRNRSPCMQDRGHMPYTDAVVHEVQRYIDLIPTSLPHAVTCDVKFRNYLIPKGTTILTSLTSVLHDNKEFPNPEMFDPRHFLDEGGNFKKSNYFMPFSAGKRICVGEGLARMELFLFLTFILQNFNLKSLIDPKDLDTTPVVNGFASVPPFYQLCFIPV
How it was run: (§1)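 CYP1A2, 2C9, 2C19, 2D6 and 3A4 in microsomes from baculovirus-infected insect cells, each with a P450-Glo luminogenic substrate. Inhibition read as loss of light; single-point at 10 μM, triplicate.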

[1] = Cytotoxicity against human THP1 cells assessed as viable cells at 100 uM after 72 hrs by MTT assay relative to control; assay type: cell-based, THP-1; conditions: read-out: Activity
How it was run: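 THP-1-derived macrophages exposed to compounds for 72 h, tested at 100 μM or in dose-response; viability read by MTT colorimetric assay.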

CYP1A2 = biological target: T1, CYP1A2 (Homo sapiens, UniProt P05177); test: Inhibition of human microsomal CYP1A2 expressed in baculovirus infected BTI-TN-5B1-4 cells at 10 uM incubated for 30 mins by luciferase assay relative to control; assay type: ADME; how it was run: as §1
T1 sequence (P05177 whole entry): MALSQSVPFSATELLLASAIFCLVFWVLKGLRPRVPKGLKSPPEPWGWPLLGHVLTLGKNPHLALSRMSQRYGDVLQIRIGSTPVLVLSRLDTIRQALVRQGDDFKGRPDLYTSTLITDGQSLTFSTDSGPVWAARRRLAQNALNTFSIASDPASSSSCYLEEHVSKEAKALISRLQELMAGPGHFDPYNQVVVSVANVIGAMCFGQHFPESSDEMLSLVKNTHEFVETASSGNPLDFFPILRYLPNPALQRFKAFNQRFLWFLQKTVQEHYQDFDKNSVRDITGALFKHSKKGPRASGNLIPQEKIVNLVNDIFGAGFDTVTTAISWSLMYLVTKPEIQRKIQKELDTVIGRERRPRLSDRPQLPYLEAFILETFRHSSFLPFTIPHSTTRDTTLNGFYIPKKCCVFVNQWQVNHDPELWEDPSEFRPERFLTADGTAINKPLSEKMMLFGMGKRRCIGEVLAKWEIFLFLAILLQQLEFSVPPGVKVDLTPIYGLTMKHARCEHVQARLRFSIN

Aurora kinase B = Aurora kinase B (Homo sapiens, UniProt Q96GD4); test: Inhibition of recombinant full-length human aurora B kinase expressed in baculovirus system at 10 uM using MBP as substrate incubated for 45 mins by ADP-glo kinase assay; conditions: probe MBP
Aurora kinase B, sequence (Q96GD4 whole entry): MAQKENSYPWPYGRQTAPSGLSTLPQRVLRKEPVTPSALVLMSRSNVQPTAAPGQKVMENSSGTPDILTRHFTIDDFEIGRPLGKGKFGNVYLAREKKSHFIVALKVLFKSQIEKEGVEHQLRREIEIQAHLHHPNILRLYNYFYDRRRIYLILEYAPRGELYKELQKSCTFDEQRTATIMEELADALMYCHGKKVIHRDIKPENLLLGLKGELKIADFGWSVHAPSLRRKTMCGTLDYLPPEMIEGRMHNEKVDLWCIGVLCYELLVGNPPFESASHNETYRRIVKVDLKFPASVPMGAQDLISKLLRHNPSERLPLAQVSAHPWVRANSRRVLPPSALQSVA
How it was run: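 Aurora B activity measured as ADP formation via coupled luciferase ADP-Glo luminescence; single-point at 10 μM, triplicate.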

[2] = Cytotoxicity against human U2OS cells assessed as viable cells at 50 uM after 72 hrs by MTT assay relative to control; assay type: cell-based; conditions: read-out: Activity
[3] = Cytotoxicity against human 786-O cells assessed as inhibition of mitochondrial viability at 10 uM after 6 hrs by CMXRos staining based assay relative to control; assay type: cell-based, 786-0; conditions: read-out: INH
How it was run: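 Mitochondrial toxicity monitored by MitoTracker Red CMXRos uptake and high-content imaging; compound at 10 μM, triplicate.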

[4] = Cytotoxicity against human A549 cells assessed as growth inhibition at 10 uM after 48 hrs by CellTiter-Glo assay relative to control; values are per cent of control; conditions: A549 cells
[5] = biological target: T2, Pteridine reductase, putative (Trypanosoma brucei) (UniProt Q581W1); test: Inhibition of Trypanosoma brucei PTR1 at 50 uM using H2B as substrate in presence of NADPH by photometric analysis relative to control
T2 sequence (whole entry): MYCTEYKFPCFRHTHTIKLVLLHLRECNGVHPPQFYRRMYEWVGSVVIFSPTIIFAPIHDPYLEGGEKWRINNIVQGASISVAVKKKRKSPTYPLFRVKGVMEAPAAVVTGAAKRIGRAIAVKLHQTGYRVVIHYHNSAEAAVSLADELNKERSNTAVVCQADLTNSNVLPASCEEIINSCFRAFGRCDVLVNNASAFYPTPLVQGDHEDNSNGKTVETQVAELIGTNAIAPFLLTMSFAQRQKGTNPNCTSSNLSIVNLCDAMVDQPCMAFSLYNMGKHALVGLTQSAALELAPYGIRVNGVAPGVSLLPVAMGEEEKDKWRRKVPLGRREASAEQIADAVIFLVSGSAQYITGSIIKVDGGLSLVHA

CYP2C9 = CYP2C9 (Homo sapiens, UniProt P11712); test: Inhibition of human microsomal CYP2C9 expressed in baculovirus infected BTI-TN-5B1-4 cells at 10 uM incubated for 30 mins by luciferase assay relative to control; assay type: ADME; how it was run: as §1
CYP2C9, sequence (P11712 whole entry): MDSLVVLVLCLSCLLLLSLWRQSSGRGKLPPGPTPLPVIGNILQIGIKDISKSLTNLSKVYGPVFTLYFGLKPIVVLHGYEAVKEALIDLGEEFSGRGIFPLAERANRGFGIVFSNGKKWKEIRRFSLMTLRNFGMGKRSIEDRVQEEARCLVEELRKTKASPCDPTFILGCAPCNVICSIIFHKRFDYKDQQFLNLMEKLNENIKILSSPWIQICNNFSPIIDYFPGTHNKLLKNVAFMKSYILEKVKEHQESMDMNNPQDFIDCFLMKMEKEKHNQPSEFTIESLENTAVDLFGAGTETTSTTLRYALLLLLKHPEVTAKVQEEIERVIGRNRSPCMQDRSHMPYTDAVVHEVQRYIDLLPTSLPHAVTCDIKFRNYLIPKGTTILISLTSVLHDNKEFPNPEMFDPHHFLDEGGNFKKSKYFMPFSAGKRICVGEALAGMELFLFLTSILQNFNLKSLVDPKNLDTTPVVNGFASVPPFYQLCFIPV

Trypanosoma brucei [6] = test: Antitrypanosomal activity against Trypanosoma brucei Lister 427 bloodstream form assessed as parasite growth inhibition at 50 uM after 72 hrs by SYBR Green assay relative to control; assay type: functional
Trypanosoma brucei [7] = test: Antitrypanosomal activity against Trypanosoma brucei Lister 427 bloodstream form at 10 uM after 72 hrs by resazurin dye-based assay relative to control; assay type: functional
[8] = Cytotoxicity against human WI38 cells assessed as growth inhibition at 10 uM after 48 hrs by CellTiter-Glo assay relative to control; values are per cent of control; conditions: WI38 cells
Leishmania infantum = test: Antileishmanial activity against Leishmania infantum amastigote form assessed as parasite growth inhibition at 50 uM after 72 hrs by steady-Glo reagent based assay relative to control; assay type: functional; conditions: for inhibition of growth at 50 µM: read-out: GI
How it was run: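 Intramacrophage L. infantum amastigotes in THP-1-derived macrophages, tested at 50 μM or in dose-response. Plates held 72 h at 37 °C, 5% CO2. Medium was replaced by PBS, macrophages lysed, and parasites read by Steady-Glo luminescence. High-content imaging gave host cell number, infection ratio (infected/total cells) and parasites per infected cell. Values are means of at least two independent experiments.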

Trypanosoma brucei [9] = test: Potentiation of methotrexate-induced antitrypanosomal activity against Trypanosoma brucei Lister 427 bloodstream form at 10 uM after 72 hrs by resazurin dye-based assay relative to control; assay type: functional
Trypanosoma brucei [10] = test: Potentiation of methotrexate-induced antitrypanosomal activity against Trypanosoma brucei Lister 427 bloodstream form at 10 uM after 72 hrs by resazurin dye-based assay; assay type: functional
CYP2D6 = CYP2D6 (Homo sapiens, UniProt P10635); test: Inhibition of human microsomal CYP2D6 expressed in baculovirus infected BTI-TN-5B1-4 cells at 10 uM incubated for 30 mins by luciferase assay relative to control; assay type: ADME; how it was run: as §1
CYP2D6, sequence (P10635 whole entry): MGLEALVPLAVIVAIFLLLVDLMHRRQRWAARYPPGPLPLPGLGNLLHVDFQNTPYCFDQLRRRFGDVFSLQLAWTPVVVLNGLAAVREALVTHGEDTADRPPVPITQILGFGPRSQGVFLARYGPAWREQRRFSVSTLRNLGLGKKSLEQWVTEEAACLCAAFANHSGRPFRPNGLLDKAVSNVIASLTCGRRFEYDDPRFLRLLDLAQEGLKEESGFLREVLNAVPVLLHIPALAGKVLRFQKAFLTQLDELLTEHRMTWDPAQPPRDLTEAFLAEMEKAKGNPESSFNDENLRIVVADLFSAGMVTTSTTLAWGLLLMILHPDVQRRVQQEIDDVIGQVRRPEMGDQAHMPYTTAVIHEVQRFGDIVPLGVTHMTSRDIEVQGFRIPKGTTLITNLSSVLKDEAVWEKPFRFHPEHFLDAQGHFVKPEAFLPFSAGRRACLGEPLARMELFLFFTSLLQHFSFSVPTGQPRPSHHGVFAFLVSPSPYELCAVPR

hERG (KCNH2) = hERG (KCNH2) (Homo sapiens, UniProt Q12809); test: Inhibition of human ERG at 10 uM incubated for 2 hrs by fluorescence polarisation assay relative to control
hERG (KCNH2), sequence (Q12809 whole entry): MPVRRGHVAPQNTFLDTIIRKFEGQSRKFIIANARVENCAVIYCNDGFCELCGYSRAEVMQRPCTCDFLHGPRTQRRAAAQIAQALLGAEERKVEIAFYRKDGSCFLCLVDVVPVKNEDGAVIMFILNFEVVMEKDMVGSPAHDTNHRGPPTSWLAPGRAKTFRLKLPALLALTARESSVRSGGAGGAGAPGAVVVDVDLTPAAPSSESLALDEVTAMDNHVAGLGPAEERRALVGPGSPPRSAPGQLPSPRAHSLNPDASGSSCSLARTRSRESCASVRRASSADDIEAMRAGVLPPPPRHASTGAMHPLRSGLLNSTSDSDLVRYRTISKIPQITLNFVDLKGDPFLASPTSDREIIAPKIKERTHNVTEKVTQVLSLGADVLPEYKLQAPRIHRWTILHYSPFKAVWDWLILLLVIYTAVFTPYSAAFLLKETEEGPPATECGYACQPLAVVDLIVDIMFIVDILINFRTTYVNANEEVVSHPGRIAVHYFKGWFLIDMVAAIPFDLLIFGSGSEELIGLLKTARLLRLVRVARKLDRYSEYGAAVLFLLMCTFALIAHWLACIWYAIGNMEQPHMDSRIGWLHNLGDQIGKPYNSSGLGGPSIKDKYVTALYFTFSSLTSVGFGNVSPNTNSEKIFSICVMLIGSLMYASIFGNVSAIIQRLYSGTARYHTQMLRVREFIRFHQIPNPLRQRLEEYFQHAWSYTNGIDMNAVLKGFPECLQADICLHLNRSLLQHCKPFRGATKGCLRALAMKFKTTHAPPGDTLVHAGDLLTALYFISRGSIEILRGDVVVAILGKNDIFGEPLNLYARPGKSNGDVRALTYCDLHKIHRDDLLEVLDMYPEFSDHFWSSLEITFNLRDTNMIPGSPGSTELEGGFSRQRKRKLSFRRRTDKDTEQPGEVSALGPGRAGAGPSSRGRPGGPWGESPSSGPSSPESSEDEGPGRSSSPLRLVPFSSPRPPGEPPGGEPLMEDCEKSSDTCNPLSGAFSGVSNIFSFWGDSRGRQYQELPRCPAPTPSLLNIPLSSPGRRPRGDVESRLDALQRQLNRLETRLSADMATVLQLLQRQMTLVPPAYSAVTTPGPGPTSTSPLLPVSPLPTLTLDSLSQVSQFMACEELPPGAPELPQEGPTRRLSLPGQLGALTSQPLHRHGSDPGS

CYP3A4 = CYP3A4 (Homo sapiens, UniProt P08684); test: Inhibition of human microsomal CYP3A4 expressed in baculovirus infected BTI-TN-5B1-4 cells at 10 uM incubated for 30 mins by luciferase assay relative to control; assay type: ADME; how it was run: as §1
CYP3A4, sequence (P08684 whole entry): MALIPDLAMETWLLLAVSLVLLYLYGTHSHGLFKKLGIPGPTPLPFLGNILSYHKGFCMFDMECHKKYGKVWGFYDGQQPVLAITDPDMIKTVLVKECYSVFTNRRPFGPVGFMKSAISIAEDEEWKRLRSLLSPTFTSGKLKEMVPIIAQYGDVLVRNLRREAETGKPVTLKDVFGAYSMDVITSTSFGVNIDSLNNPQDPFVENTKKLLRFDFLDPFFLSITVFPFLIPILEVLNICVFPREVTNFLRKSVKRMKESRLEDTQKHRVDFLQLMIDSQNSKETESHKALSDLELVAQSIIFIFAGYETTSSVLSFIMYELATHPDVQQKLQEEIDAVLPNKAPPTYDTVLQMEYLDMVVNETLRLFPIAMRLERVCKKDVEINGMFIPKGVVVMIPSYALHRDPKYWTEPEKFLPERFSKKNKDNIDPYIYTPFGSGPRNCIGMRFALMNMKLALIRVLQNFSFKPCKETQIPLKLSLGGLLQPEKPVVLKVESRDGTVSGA

[11] = biological target: T3, Pteridine reductase 1 (Leishmania major) (UniProt Q01782); test: Inhibition of Leishmania major PTR1 at 50 uM using H2B as substrate in presence of NADPH by photometric analysis relative to control
T3 sequence (whole entry): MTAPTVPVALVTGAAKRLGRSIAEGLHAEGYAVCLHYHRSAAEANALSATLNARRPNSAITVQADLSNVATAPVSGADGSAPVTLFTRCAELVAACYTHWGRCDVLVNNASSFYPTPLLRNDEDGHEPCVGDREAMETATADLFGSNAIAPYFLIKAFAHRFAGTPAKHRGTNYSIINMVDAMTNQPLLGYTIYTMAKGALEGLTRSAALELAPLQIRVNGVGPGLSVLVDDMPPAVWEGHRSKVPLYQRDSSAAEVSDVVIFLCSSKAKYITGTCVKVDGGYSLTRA

Trypanosoma cruzi = test: Antitrypanosomal activity against Trypanosoma cruzi amastigote form infected in human U2OS cells assessed as parasite growth inhibition at 50 uM after 72 hrs relative to control; assay type: functional; conditions: for inhibition of growth at 50 µM: read-out: GI
How it was run: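 U2OS monolayers grown for 24 h, then infected with tissue-derived trypomastigotes of T. cruzi Y strain. Compounds were added 24 h after infection at 50 μM (single-point) or in dose-response, with 72 h exposure. Plates were fixed, stained and analysed by high-content imaging; activity was normalized to infected and non-infected controls. Means of at least two experiments; benznidazole as reference.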

| SMILES | inhibition at 0.5 h, 10 µM (CYP2C19) [%] | viability at 72 h, 100 µM [1] [%] | inhibition at 0.5 h, 10 µM (CYP1A2) [%] | inhibition at 0.75 h, 10 µM (Aurora kinase B) [%] | viability at 72 h, 50 µM [2] [%] | cytotoxicity at 6 h, 10 µM [3] [%] | cell growth (% of control) at 48 h, 10 µM [4] [%] | inhibition [5] | inhibition at 0.5 h, 10 µM (CYP2C9) [%] | growth inhibition (GI) (Trypanosoma brucei [6]) | Activity (Trypanosoma brucei [7]) [%] | cell growth (% of control) at 48 h, 10 µM [8] [%] | Activity (Trypanosoma brucei [9]) [%] | PF (Trypanosoma brucei [10]) | inhibition at 0.5 h, 10 µM (CYP2D6) [%] | inhibition at 2 h, 10 µM (hERG (KCNH2)) [%] | inhibition at 0.5 h, 10 µM (CYP3A4) [%] | inhibition [11] [%] | inhibition of growth at 50 µM (Leishmania infantum) [%] | inhibition of growth at 50 µM (Trypanosoma cruzi) [%] | other results |
| --- | --- | --- | --- | --- | --- | --- | --- | --- | --- | --- | --- | --- | --- | --- | --- | --- | --- | --- | --- | --- | --- |
| NC(=S)N/N=C/C(O)C(O)C(O)CO (stereo not given) | -35.1 | 67.6 | -13.2 | -7.51 | 146 | -1.92 | 129 | 1.7% | -19.7 | inactive | 0.5 | 95.7 | 16.17 | 0.65 | -54.5 | -11.1 | -27.9 | 4.38 |  |  | growth inhibition (GI) (Leishmania infantum): inactive; growth inhibition (GI) (Trypanosoma cruzi): inactive |
| C/C(=N\NC(N)=S)c1ccc(N)cc1 | -20.7 | 95.2 | 11.5 | -14.2 | 113 | -5.04 | 141 | 10.2% | 7.46 | inactive | 4.67 | 83.1 | 75.17 | 2.6 | -13.1 | 6.38 | -4.06 | 2.62 | 9.54 | 51.8 |  |
| Cc1ccsc1/C=N/NC(N)=S | -20.7 | 76 | 38.3 | -5.27 | 95.8 | 2.15 | 91.9 | inactive | 4.24 |  | 8.33 | 85.4 | 34.17 | 1.05 | 8.57 | -5.98 | -8.16 | 1.75 | 8.28 | 24.9 | inhibition of growth at 50 µM (Trypanosoma brucei [6]; Lister 427, 72 h, read-out: GI): 17.3% |
| N/C(S)=N/N=C/c1ccc([N+](=O)[O-])cc1 | -38.4 | 75.6 | 11.6 | -9.68 | 85.6 | 0.08 | 128 | 3.76% | -3.66 | inactive | 8.17 | 122 | 36.33 | 1.12 | -16.9 | 4.43 | 8.17 | 7.99 | 19 | 40.1 |  |
| NC(=S)N/N=C/c1ccc(N)cc1 | -39.5 | 74.4 | -1.56 | -10.5 | 125 | -7.54 | 125 | 7.43% | 3.06 | inactive | 4.33 | 121 | 73.67 | 2.58 | -6.6 | 3.02 | -13.1 | 3.6 | 38.6 |  | growth inhibition (GI) (Trypanosoma cruzi): inactive |
